Laboratory results reported in ChEMBL document CHEMBL5046221, “Identification of Pyrimidine-Based Lead Compounds for Understudied Kinases Implicated in Driving Neurodegeneration” (J Med Chem, 2022).

Tests used:
[1] = molecular target: T1, Serine/threonine-protein kinase 17A (Homo sapiens, UniProt Q9UEE5); experiment: Displacement of tracer K9 from NLuc fused DRAK1 (unknown origin) expressed in HEK293 cells by NanoBRET assay; type: cell-based
T1 sequence (Q9UEE5 whole entry): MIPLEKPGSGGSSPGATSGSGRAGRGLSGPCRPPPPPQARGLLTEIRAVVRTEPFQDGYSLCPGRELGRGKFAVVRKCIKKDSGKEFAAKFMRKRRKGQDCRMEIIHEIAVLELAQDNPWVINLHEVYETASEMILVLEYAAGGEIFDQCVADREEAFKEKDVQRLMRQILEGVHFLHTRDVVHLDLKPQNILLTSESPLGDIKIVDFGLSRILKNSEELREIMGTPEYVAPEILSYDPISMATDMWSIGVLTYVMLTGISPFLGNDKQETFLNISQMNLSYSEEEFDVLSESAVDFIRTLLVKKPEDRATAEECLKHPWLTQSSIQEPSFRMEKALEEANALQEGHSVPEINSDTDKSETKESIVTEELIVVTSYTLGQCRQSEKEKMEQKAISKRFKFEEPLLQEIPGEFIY

[2] = molecular target: Aurora kinase B (Homo sapiens) (UniProt Q96GD4); experiment: Inhibition of full length recombinant human AURKB using AKRRRLSSLRA as substrate at 1 uM incubated for 40 mins in presence of [gamma-33P-ATP] by radiometric scintillation assay relative to control
Method in brief: (§1)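 Eurofins radiometric kinase assay with ATP at Km for each kinase. Compound was tested at a single 1 μM concentration in duplicate, and the result is reported as percent of control.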

[3] = molecular target: T2, NUAK family SNF1-like kinase 1 (Homo sapiens, UniProt O60285); experiment: Inhibition of recombinant human ARK5 (2 to end residues) using KKKVSRSGLYRSPSMPENLNRPR as substrate incubated for 40 mins in presence of [gamma-33ATP] by scintillation counting based radiometry assay
T2 sequence (O60285 whole entry): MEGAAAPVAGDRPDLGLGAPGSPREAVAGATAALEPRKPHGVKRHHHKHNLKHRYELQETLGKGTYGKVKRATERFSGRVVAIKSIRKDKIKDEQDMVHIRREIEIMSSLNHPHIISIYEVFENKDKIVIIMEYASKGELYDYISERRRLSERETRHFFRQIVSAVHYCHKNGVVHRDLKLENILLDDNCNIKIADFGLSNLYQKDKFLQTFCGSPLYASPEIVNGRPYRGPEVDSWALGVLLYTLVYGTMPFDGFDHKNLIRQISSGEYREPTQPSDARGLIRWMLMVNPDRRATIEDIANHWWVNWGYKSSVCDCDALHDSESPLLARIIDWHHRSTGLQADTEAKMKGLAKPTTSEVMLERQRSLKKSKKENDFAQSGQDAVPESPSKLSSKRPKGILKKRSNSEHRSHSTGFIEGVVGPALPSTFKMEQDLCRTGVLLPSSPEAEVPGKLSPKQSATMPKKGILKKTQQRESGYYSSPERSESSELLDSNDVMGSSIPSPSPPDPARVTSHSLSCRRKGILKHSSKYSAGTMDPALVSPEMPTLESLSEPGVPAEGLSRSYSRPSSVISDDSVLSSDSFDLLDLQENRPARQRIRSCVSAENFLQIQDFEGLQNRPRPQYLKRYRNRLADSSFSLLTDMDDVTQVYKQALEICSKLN
Method in brief: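 Eurofins radiometric enzymatic assay with ATP at Km for each kinase. IC50 was derived from a 9-point dose–response curve run in duplicate.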

[4] = Effective permeability in PBS at 7.4 incubated for 5 hrs by PAMPA analysis; type: ADME; settings: pH 7.4, 5 h
Method in brief: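 PAMPA: DMSO stocks were diluted in PBS pH 7.4 and placed in the donor compartment, with PBS pH 7.4 in the acceptor, for 5 h. Both compartments were quantified by CLND against a calibration curve, with background nitrogen correction. Effective permeability was calculated from donor and acceptor concentrations using measured rather than assumed solubility.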

[5] = Kinetic solubility of compound in PBS at pH 7.4 incubated for 24 hrs by chemiluminscent nitrogen detection method; type: physicochemical; settings: buffer, pH 7.4, 24 h
Method in brief: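 Filtrates were quantified by total chemiluminescent nitrogen determination against a calibration curve, with correction for background nitrogen from DMSO and medium.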

[6] = molecular target: Tyrosine-protein kinase JAK2 (Homo sapiens) (UniProt O60674); experiment: Inhibition of recombinant human JAK2 (808 to end residues) using KTFCGTPEYLAPEVRREPRILSEEEQEMFRDFDYIADWC as substrate at 1 uM incubated for 40 mins in presence of [gamma-33P-ATP] by radiometric scintillation assay relative to control; method in brief: as §1
[7] = molecular target: T3, MAP/microtubule affinity-regulating kinase 4 (Homo sapiens, UniProt Q96L34); experiment: Displacement of tracer K5 from NLuc fused MARK4 (unknown origin) expressed in HEK293 cells by NanoBRET assay; type: cell-based
T3 sequence (Q96L34 whole entry): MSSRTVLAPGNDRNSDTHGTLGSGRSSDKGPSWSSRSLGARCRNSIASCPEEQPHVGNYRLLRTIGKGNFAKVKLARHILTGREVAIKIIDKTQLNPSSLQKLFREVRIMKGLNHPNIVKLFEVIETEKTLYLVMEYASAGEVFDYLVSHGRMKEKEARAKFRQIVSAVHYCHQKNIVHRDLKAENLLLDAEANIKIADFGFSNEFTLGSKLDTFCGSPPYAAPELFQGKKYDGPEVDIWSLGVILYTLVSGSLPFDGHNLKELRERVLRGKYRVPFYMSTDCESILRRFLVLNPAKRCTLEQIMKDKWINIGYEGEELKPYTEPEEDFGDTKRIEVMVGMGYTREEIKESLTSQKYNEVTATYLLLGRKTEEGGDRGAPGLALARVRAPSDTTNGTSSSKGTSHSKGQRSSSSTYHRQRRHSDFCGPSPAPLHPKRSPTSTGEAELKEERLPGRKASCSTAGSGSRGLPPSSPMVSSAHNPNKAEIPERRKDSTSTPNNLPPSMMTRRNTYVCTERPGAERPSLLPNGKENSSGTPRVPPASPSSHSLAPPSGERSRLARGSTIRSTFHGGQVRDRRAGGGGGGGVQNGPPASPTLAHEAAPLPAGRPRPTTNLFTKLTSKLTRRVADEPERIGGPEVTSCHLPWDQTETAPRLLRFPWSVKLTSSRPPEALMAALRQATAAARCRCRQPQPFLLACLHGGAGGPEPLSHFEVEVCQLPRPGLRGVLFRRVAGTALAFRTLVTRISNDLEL

[8] = Inhibition of human TTBK1 (1 to 479 residues) using Casein as substrate measured after 40 mins in presence of [gamma33P]ATP by scintillation counting method
Method in brief: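 Eurofins radiometric kinase assay run at ATP equal to Km for each kinase. 9-point dose–response in duplicate gives the IC50.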

Tyrosine-protein kinase JAK2 (Homo sapiens), sequence (O60674 whole entry, the tested form may be a part): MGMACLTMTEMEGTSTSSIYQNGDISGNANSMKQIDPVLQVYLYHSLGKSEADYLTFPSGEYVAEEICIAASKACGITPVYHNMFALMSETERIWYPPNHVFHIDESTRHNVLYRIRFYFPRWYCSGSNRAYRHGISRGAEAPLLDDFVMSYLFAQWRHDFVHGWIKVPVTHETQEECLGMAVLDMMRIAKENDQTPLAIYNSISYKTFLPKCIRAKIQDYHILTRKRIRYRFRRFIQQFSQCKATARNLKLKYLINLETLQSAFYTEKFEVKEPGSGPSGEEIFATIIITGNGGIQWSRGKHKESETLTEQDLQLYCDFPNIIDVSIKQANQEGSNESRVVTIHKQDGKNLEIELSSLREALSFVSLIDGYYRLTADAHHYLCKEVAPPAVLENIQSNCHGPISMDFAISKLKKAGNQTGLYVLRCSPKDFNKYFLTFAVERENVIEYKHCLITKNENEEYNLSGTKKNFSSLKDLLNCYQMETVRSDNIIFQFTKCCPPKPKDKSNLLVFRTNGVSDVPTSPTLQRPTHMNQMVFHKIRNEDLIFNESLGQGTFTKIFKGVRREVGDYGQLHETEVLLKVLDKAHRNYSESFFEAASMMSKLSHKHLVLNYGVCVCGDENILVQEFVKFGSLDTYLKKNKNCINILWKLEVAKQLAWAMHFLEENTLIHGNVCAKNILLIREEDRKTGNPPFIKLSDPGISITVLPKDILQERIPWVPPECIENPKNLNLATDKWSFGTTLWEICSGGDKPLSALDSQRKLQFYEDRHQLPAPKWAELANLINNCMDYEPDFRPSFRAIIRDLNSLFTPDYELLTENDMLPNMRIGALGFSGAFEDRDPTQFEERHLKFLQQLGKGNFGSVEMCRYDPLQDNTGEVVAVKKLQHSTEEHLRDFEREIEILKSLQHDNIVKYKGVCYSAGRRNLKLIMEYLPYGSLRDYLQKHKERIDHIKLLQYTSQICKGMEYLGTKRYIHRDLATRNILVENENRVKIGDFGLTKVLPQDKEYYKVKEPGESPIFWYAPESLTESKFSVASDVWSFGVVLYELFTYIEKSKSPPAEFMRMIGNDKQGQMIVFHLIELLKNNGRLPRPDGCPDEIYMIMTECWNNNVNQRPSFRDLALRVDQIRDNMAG
Aurora kinase B (Homo sapiens), sequence (Q96GD4 whole entry): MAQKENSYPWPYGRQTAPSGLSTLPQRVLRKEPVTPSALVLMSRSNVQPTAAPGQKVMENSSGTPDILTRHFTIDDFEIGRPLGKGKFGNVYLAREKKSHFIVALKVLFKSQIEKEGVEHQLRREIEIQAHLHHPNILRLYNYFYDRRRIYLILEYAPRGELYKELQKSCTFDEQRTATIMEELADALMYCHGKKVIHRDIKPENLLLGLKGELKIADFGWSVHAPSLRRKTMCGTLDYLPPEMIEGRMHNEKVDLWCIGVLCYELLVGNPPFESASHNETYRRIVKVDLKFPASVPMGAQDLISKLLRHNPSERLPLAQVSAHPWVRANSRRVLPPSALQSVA

Row | Structure (SMILES) | IC50 [1] [nM] | % control [2] [%] | IC50 [3] [nM] | Peff ([4]; BLD = below limit of detection) | Kinetic_solubility [5] [µM] | % control [6] [%] | IC50 [7] [nM] | IC50 [8] [nM] | Peff [4] | Kinetic solubility [5] [µM]
1 | NS(=O)(=O)c1ccc(CNc2nc(Nc3cccc(NC(=O)N4CCCC4)c3)ncc2Br)cc1 | > 10000 | 6 | 317 | Bld | 20 | 12 | > 10000 | 192 | – | –
2 | c1cc(CN2CCOCC2)cc(Nc2nccc(NCCc3cnc[nH]3)n2)c1 | > 10000 | 5 | 176 | – | – | 81 | > 10000 | – | 1.66 10^-7 cm/s | 200
3 | NS(=O)(=O)c1ccc(CNc2nc(Nc3cccc(CN4CCOCC4)c3)ncc2Br)cc1 | > 10000 | 7 | 171 | Bld | – | 3 | > 10000 | 66 | – | 4.7
4 | NS(=O)(=O)c1ccc(CNc2nc(Nc3cccc(CN4CCOCC4)c3)ncc2C2CC2)cc1 | > 10000 | 51 | – | – | 118.7 | 87 | > 10000 | 187 | 7.09 10^-7 cm/s | –
